Data from PubChem BioAssay AID624467 (The Scripps Research Institute Molecular Screening Center, 2012).
Hit rate of the full screen: of about 360,000 compounds, about 3,600 (1%) were called active.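 The calls were made as follows: active = activation above the mean activation of all test compounds in the run plus 3 SD (cut at about 38% in these data); inactive = the rest.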 For the sample, actives were picked, then their nearest neighbours and some compounds at random.

molecular target: Trace amine-associated receptor 1 (Homo sapiens) (UniProt Q96RJ0); assay: human TAAR1 agonists, primary screen, Fluo-8 calcium fluorescence, CHO RD-HGA16 cells (AID 624467); conditions: CHO RD-HGA16 TAAR1, Fluo-8 calcium fluorescence; at 3 µM; active compounds read high
Sequence (Q96RJ0 whole entry, looked up): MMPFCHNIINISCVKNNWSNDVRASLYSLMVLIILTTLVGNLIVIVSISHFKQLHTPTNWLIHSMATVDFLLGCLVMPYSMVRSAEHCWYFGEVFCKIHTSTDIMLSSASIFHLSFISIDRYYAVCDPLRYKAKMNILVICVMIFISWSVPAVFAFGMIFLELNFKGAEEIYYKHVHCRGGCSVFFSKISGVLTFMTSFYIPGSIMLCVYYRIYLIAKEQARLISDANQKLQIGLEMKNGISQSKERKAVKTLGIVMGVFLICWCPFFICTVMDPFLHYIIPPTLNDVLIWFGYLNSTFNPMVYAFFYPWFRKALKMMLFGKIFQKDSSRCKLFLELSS
Outline: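 System: CHO RD-HGA16 cells carrying human TAAR1 plus Gα16; Incubation: 17-24 h seeding, 75 min 37 °C dye, 30 min RT; Measured by: Fluo-8 fluorescence, 5 s baseline then 140 s kinetic read; Control set: DMSO and PEA EC100; Replication: single well for each compound.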

Q: For `CCC(=NCCc1ccccc1)c1c(O)n(C2CCCCC2)c(=O)[nH]c1=O`, which activation is on record?
A: 82.8% (active)

Q: How did the activation turn out when `CC(=NC1CCN(Cc2ccccc2)CC1)c1c(O)n(C)c(=O)n(C)c1=O` was run?
A: -0.62% (inactive)

Q: With `CC(CC(C#N)(c1ccccc1)c1ccccc1)N1CCCCC1` (stereo not given) as the molecule, how does the activation read?
A: 1.72% (inactive)

Q: How did the activation turn out when `C[C@]12CCC3C(CC[C@H]4[C@H](O)[C@H](O)CC[C@]34C)C1CCC2=O` (stereo not given in full) was run?
A: 4.54% (inactive)

Q: With `NCC(O)c1ccc(O)cc1` (stereo not given) as the molecule, how does the activation read?
A: 80.5% (active)

Q: Which activation does the source give for `CS(=O)(=O)N1CCC2CCNC2C1` (stereo not given) here?
A: 2.13% (inactive)

Q: With `O=c1[nH]c(=O)n(CCc2ccccc2)c(O)c1/C=N/N1CCOCC1` as the molecule, how does the activation read?
A: 7.45% (inactive)

Q: `O=C1NC(=O)N(Cc2ccco2)C(=O)/C1=C\c1ccc(-c2ccc(F)cc2)o1` was tested. Which activation did it give?
A: 51.8% (active)

Q: `CC(Cc1ccccc1)NCCC(c1ccccc1)c1ccccc1` (stereo not given) was tested. Which activation did it give?
A: 44.2% (active)

Q: `Clc1ccc([C@@H]2CC3CCC2N3)cn1` (stereo not given in full) was tested. Which activation did it give?
A: 0.89% (inactive)

Q: Which activation does the source give for `CCC(C)NC1(c2ccccc2)CCCCC1` (stereo not given) here?
A: 3.45% (inactive)

Q: How did the activation turn out when `CC(C)CN1Cc2cc(N3CCCCC3)ccc2-n2nncc2C1` was run?
A: -1.61% (inactive)

Q: How did the activation turn out when `COc1ccc(CNCCc2ccc3c(c2)OCO3)c(OC)c1OC` was run?
A: 2.45% (inactive)

Q: For `Cc1cccc(N2C(=O)NC(=O)/C(=C\c3cnn(-c4ccccc4)c3)C2=O)c1`, which activation is on record?
A: 44.9% (active)

Q: For `CCOc1cccc(=NC2CCCCC2)c2c(C)[nH]c(C)c12`, which activation is on record?
A: 2.88% (inactive)

Q: For `Cn1c(O)c(C=NCCCC(=O)O)c(=O)n(C)c1=O`, which activation is on record?
A: 1.16% (inactive)

Q: For `Cc1ccc(CN2CCCC(C(=O)c3ccc4c(c3)OCO4)C2)cc1C` (stereo not given), which activation is on record?
A: 5.3% (inactive)

Q: How did the activation turn out when `O=C(N/N=C/c1c(O)n(C2CC2)c(=S)[nH]c1=O)c1ccccc1Cl` was run?
A: -1.25% (inactive)

Q: With `O=C(CN1CCCC1=O)NCCc1ccccc1` as the molecule, how does the activation read?
A: 38.6% (active)

Q: Which activation does the source give for `CCCCC(=O)N/N=C/c1c(O)n(CCC2=CCCCC2)c(=O)[nH]c1=O` here?
A: 3.56% (inactive)

Q: `OC(CNC1CCCCC1)c1ccccc1` (stereo not given) was tested. Which activation did it give?
A: 0.51% (inactive)

Q: With `Cc1cc(N2CCNC[C@@H]2C)ccc1N1CC[C@H](O)C1` as the molecule, how does the activation read?
A: 0.68% (inactive)

Q: Which activation does the source give for `COc1cccc(OC)c1C(=O)NC(=S)N1C[C@H]2C[C@H](C1)c1cccc(=O)n1C2` here?
A: 4.06% (inactive)

Q: Which activation does the source give for `CC(Cc1ccccc1)NC=O` (stereo not given) here?
A: 68.4% (active)

Q: For `CC(=O)Nc1ccc(C(=O)C(Cc2ccccc2)N(C)C)cc1` (stereo not given), which activation is on record?
A: 5.99% (inactive)

Q: For `COc1ccc(CNCCc2c[nH]c3ccccc23)cc1OC`, which activation is on record?
A: 1.21% (inactive)

Q: With `Brc1ccc2c(c1)CNCc1cnnn1-2` as the molecule, how does the activation read?
A: 2.44% (inactive)

Q: Which activation does the source give for `COC(=O)COc1cc(C)cc2oc(=O)c3c(c12)CCCC3` here?
A: 15.7% (inactive)

Q: For `COc1ccc(Br)cc1CNCCc1cccc(Cl)c1`, which activation is on record?
A: 49.1% (active)

Q: Which activation does the source give for `COc1ccc(-c2nn(CCC#N)cc2C(=O)O)cc1` here?
A: 0.78% (inactive)

Q: Which activation does the source give for `S=C(NCCc1ccccc1)N1Cc2cc(N3CCOCC3)ccc2-n2nncc2C1` here?
A: 25.3% (inactive)

Q: `COc1ccc(NC(=O)N2CCC3(CC2)OCCO3)c(OC)c1` was tested. Which activation did it give?
A: 4.78% (inactive)

Q: With `CC(=O)c1c(O)n(C2CCCCCC2)c(=O)[nH]c1=O` as the molecule, how does the activation read?
A: 2.62% (inactive)

Q: How did the activation turn out when `CCOC(=O)C1SC2(C(F)(F)C(F)F)CC1(O)c1c(c(OC)c3occc3c1OC)O2` (stereo not given) was run?
A: 2.66% (inactive)

Q: `CCOP(=O)(OCC)C(NC(=O)NC)C(N)=O` (stereo not given) was tested. Which activation did it give?
A: 1.74% (inactive)

Q: How did the activation turn out when `c1ccc2sc(N3CCNCC3)nc2c1` was run?
A: 10.3% (inactive)

Q: How did the activation turn out when `CC12CN3CC(C)(CN(C1)C3c1cccs1)C2` (stereo not given) was run?
A: 8.25% (inactive)

Q: `COc1cc(C(=O)N2Cc3ccc(Br)cc3-n3nncc3C2)cc(OC)c1OC` was tested. Which activation did it give?
A: 1.8% (inactive)

Q: How did the activation turn out when `O=c1[nH]c2ccccc2n1C1CCN(C(c2ccccc2)c2nnnn2Cc2ccccc2)CC1` (stereo not given) was run?
A: 10.1% (inactive)

Q: With `COc1ccc(-n2nnnc2C(c2cccc3ccccc23)N2CCC(n3c(=O)[nH]c4ccccc43)CC2)cc1` (stereo not given) as the molecule, how does the activation read?
A: 3.04% (inactive)

Q: With `CCN(CC)C(=O)c1ccc(NC(=O)c2cc(-n3cnnc3)ccc2Cl)cc1` as the molecule, how does the activation read?
A: 8.2% (inactive)

Q: Which activation does the source give for `c1ccc(C(CN2CCCCC2)c2ccccc2)cc1` here?
A: 5.89% (inactive)

Q: `COc1ccc2c(c1)[C@@]13CCCCC1[C@@H](C2)NCC3` (stereo not given in full) was tested. Which activation did it give?
A: 4.44% (inactive)

Q: Which activation does the source give for `Clc1ccc2nc3c(c(-c4ccccc4)c2c1)CNCC3` here?
A: 55% (active)

Q: Which activation does the source give for `CCN(CC)C(=O)[C@@H]1C=C2c3cccc4[nH]c(Br)c(c34)C[C@H]2N(C)C1` here?
A: 0.25% (inactive)

Q: How did the activation turn out when `c1ccc(CCNC2CCCCCC2)cc1` was run?
A: 87.1% (active)

Q: Which activation does the source give for `CNC(=S)N/N=C1\C2CN3CCN(C2)CC1(c1ccccc1)C3` here?
A: 2.42% (inactive)

Q: For `O=c1c2ccccc2nc(/C=C/c2ccco2)n1-c1ccccc1O`, which activation is on record?
A: 0.46% (inactive)

Q: With `CCCCCCN=C(CC)c1c(O)n(CCCC)c(=O)[nH]c1=O` as the molecule, how does the activation read?
A: 18.9% (inactive)

Q: Which activation does the source give for `Cc1ccc2c(c1)=C/C(=C\c1c(O)[nH]c(=O)[nH]c1=O)C(=O)N=2` here?
A: 0.28% (inactive)

Q: Which activation does the source give for `c1cc2c(cc1CCNC1CCCCCC1)OCO2` here?
A: 4.36% (inactive)

Q: For `O=S(=O)(c1ccccc1)N1CCC2CCNC2C1` (stereo not given), which activation is on record?
A: 2.18% (inactive)

Q: For `CCCCC(=O)N/N=C/c1c(O)n(CC)c(=S)n(CC)c1=O`, which activation is on record?
A: 115% (active)

Q: For `COc1cc(OC)cc(C(=O)NCCN2CCC3(CC2)C(=O)NCN3c2ccccc2)c1`, which activation is on record?
A: 0.43% (inactive)

Q: Which activation does the source give for `O=C1CC(=O)N(Cc2ccccc2)C(=O)N1CCCCCCN1C(=O)CC(=O)N(Cc2ccccc2)C1=O` here?
A: 1.5% (inactive)

Q: With `CCN1CC2C3CCC(C)(O3)C2C1` (stereo not given) as the molecule, how does the activation read?
A: 1.68% (inactive)

Q: Which activation does the source give for `CCC(=O)OC(Cc1ccccc1)(c1ccccc1)C(C)CN(C)C` (stereo not given) here?
A: 1.23% (inactive)

Q: Which activation does the source give for `O=c1[nH]c2ccccc2n1C1CCN(C(c2ccnc3ccccc23)c2nnnn2Cc2ccccc2)CC1` (stereo not given) here?
A: 40.5% (active)

Q: Which activation does the source give for `CC(=NCc1ccc2c(c1)OCO2)c1c(O)[nH]c(=O)[nH]c1=O` here?
A: 4.1% (inactive)

Q: How did the activation turn out when `C[N+]12CN3CN(CN(C3)C1)C2` was run?
A: 4.95% (inactive)
